High-throughput results as filed in PubChem.
KCNQ1 pot = potentiators or activators of human KCNQ1 potassium channel. 310,000 tested, 0.35% active. AID 2648. CHO-K1 KCNQ1, thallium flux FluxOR fluorescence; active compounds read high. B-score at 10 µM;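 active means fluorescence ratio B-score, a plate-corrected score, at least three library SD, with initial intensity B-score within 5 SD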
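assay system = CHO-K1 cells stably expressing KCNQ1 | medium = assay buffer, equal DMSO in all wells | timing = 37 °C overnight plating, 90-min dark dye load, 20-min compound pretreatment | measured by = kinetic FluxOR thallium fluorescence, 10-s 1-Hz baseline, 110-s post-stimulus read | measure = fluorescence change relative to baseline, converted to B score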
KCNK9 block = blocks the human KCNK9 two-pore domain potassium channel; 310,000 tested, 1.2% active; HEK293 KCNK9, FluxOR thallium flux fluorescence; active compounds read low; B-score at 10 µM; Q9NPC2;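 active means ratio B-score over 3 SD below the library mean, with starting fluorescence within 5 SD of its mean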;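 further: negative B-score means less thallium flux so channel inhibition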
hERG protect = hERG (human) protection from proarrhythmic block | CHO-hERG, FluxOR thallium flux, dofetilide IC70 present | Q12809 | 310,000 tested, 0.51% active | activation (rescue from dofetilide block), less the hit threshold, % at 10 µM;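 active means activation above the mean of controls blocked by dofetilide plus 5 SD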;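 further: thallium influx through hERG after potassium depolarization seen as dye fluorescence rise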
KCNK3 inh = human KCNK3 channel inhibition, primary screen. B-score at 10 µM. CHO-KCNK3 thallium flux, FluxOR fluorescence; active compounds read low. 340,000 tested, 0.84% active;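 active means B-score under library mean minus 4 SD, starting fluorescence ratio at most library mean plus 5 SD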;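 further: more negative B-score means stronger inhibition of thallium flux through KCNK3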
Target sequence (O14649 whole entry, looked up): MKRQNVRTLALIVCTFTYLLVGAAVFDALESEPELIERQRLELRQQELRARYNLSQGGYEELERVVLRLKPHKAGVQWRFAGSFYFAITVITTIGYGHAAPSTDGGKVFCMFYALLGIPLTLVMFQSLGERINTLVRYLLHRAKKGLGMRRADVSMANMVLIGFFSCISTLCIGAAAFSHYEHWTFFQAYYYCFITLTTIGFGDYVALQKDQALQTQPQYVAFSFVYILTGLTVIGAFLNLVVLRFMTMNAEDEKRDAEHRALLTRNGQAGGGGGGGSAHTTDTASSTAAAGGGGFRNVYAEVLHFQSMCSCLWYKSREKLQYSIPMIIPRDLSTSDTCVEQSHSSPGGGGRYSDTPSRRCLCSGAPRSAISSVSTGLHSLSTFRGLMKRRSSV
Kir21 inh = blocks the mouse Kir2.1 inward-rectifier potassium channel; HEK293-Kir2.1, FluxOR thallium flux fluorescence; active compounds read low; P35561; B-score at 10 µM; AID 1672; 310,000 tested, 0.85% active;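 active means fluorescence ratio B-score at or below minus 3 SD of library scores, with starting-brightness B-score within 2 SD, cut at about -4.2 in these data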;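 further: channel flux triggered by added potassium and thallium sulfate stimulus; B-score of peak minus minimum fluorescence over baseline after thallium stimulus; more negative B-score means stronger Kir2.1 block with less thallium influx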
KCNQ1 inh = human KCNQ1 channel inhibition | 310,000 tested, 1.3% active | B-score at 10 µM | CHO-K1 KCNQ1, FluxOR thallium flux fluorescence; active compounds read high | P51787 | AID 2642;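 active means compounds whose thallium flux B-score, printed positive for inhibition, exceeds three library SD while starting fluorescence stays within three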;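 further: channel opened by potassium depolarization with thallium stimulus after 20 min compound exposure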
KCNK3 inh conf = confirmation of human KCNK3 two-pore domain potassium channel inhibitors; AID 651638; ratio percent of control, % at 10 µM; shares compounds with KCNK3 inh; 2,400 tested, 99% active; CHO-KCNK3 thallium flux, FluxOR fluorescence; 0% buffer, 100% carvedilol maximal block;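 active means ratio percent of control, averaged over triplicates, above buffer control mean plus 5 SD, cut at about 64% in these data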;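 further: ratio is the fluorescence rise from min to max over baseline after thallium stimulus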
KCNK3 noninduced = activity in cells without induced KCNK3 expression. 2,400 tested, 40% active. thallium flux ratio (lower = more inhibition) at 10 µM. shares compounds with KCNK3 inh. non-induced KCNK3 parental cells, FluxOR thallium flux; active compounds read low;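 active means thallium flux ratio, averaged over three wells, more than 5 SD below the buffer control mean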;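 further: host cells are CHO cells without KCNK3 induction; ratio is peak minus trough fluorescence over baseline then normalized to buffer controls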
* hit, by the source's call. Only some compounds are listed: those with a hit (about 3.7% of all), similar ones and a draw of the others.

For CC(C)(C)NC(=O)CN(C(=O)CS(=O)CC(=O)Nc1ccc(F)cc1)c1ccc(Cl)cc1 (configuration not stated) the results were KCNQ1 pot inactive, KCNK9 block inactive, hERG protect -7.8, KCNK3 inh inactive, Kir21 inh -0.09 and KCNQ1 inh inactive.
`CC(C)c1ccc(C(C)NCCS(=O)(=O)c2ccc(Br)cc2)cc1` (configuration not stated) gave KCNQ1 pot inactive, KCNK9 block inactive, hERG protect -14.1, KCNK3 inh -8.91*, Kir21 inh -4.71*, KCNQ1 inh inactive, KCNK3 inh conf 69.3* and KCNK3 noninduced 0.145*.
`COc1ccc(CN(C)C(C)C(=O)Nc2cccc3ccccc23)cc1` (configuration not stated) gave KCNQ1 pot inactive, KCNK9 block inactive, hERG protect -11.5, KCNK3 inh -9.65*, Kir21 inh -0.06, KCNQ1 inh inactive, KCNK3 inh conf 120.7* and KCNK3 noninduced 0.156*.
`CCCN1C(=O)c2ccccc2NC1c1ccc(Br)cc1` (configuration not stated) gave KCNQ1 pot inactive, KCNK9 block inactive, hERG protect -3.6, KCNK3 inh inactive, Kir21 inh -0.68 and KCNQ1 inh inactive.
COc1cccc(COc2ccc3ccc(=O)oc3c2)c1 was read as KCNQ1 pot inactive, KCNK9 block inactive, hERG protect -7.2, KCNK3 inh inactive, Kir21 inh -0.13 and KCNQ1 inh inactive.
`Cc1ccc(C(=O)NCc2nc3ccccc3[nH]2)o1` gave KCNQ1 pot inactive, KCNK9 block inactive, hERG protect -14.5, KCNK3 inh inactive, Kir21 inh 0.46 and KCNQ1 inh inactive.
For CCOC(=O)CN(C(=O)COc1nc(-c2ccccc2)cc(C)c1C#N)c1ccccc1 the results were KCNQ1 pot inactive, KCNK9 block inactive, hERG protect -9.7, KCNK3 inh inactive, Kir21 inh -0.18 and KCNQ1 inh inactive.
For COc1ccc(NC2c3ccccc3C(=O)N2c2cccnc2)cc1Cl (configuration not stated) the results were KCNQ1 pot inactive, KCNK9 block inactive, hERG protect -14.2, KCNK3 inh -10.3*, Kir21 inh -1.66, KCNQ1 inh inactive, KCNK3 inh conf 117.0* and KCNK3 noninduced inactive.
For CSc1ccc(CN(C)C(=O)C(Cc2ccccc2)NC(=O)c2ccccc2)cc1 (configuration not stated) the results were KCNQ1 pot inactive, KCNK9 block inactive, hERG protect -20.9, KCNK3 inh inactive, Kir21 inh -0.41 and KCNQ1 inh inactive.
Screening CCCc1cc(C(=O)Nc2ccc(C(=O)c3ccccc3)cc2)n(C)n1 returned KCNQ1 pot inactive, KCNK9 block inactive, hERG protect -15.2, KCNK3 inh -13.4*, Kir21 inh 0.23, KCNQ1 inh inactive, KCNK3 inh conf 132.3* and KCNK3 noninduced 0.15*.
`CCN(C(=O)c1ccc2c(c1)OCO2)C12CC3CC(CC(C3)C1)C2` gave KCNK3 inh inactive.
CC1(C)CC(=O)C2=C(C1)c1c(ccc3ccccc13)NC2c1ccc(Br)o1 (configuration not stated) was read as KCNQ1 pot inactive, KCNK9 block inactive, hERG protect -12.3, KCNK3 inh -10.4*, Kir21 inh -0.72, KCNQ1 inh inactive, KCNK3 inh conf 113.3* and KCNK3 noninduced inactive.
CSc1ccc(CN(C)C(=O)C(c2ccccc2)c2ccccc2)cc1 was read as KCNQ1 pot inactive, KCNK9 block inactive, hERG protect -7.4, KCNK3 inh -9.97*, Kir21 inh -0.18, KCNQ1 inh inactive, KCNK3 inh conf 126.3* and KCNK3 noninduced 0.126*.
Screening CC(C)(C)c1ccc(CNC(=O)C2CCCN2C(=O)Nc2ccccc2)cc1 (configuration not stated) returned KCNQ1 pot inactive, KCNK9 block inactive, hERG protect -4.2, KCNK3 inh inactive, Kir21 inh -0.97 and KCNQ1 inh inactive.
Screening CCCCC(Sc1nc(C)c(Cc2ccccc2)c(=O)[nH]1)C(=O)O (configuration not stated) returned KCNQ1 pot inactive, KCNK9 block inactive, hERG protect -5.0, KCNK3 inh -8.96*, Kir21 inh 0.85, KCNQ1 inh inactive, KCNK3 inh conf 0.0 and KCNK3 noninduced inactive.
For Clc1ccc(SCCOCCN2CCCCCC2)cc1 the results were KCNQ1 pot inactive, KCNK9 block inactive, hERG protect -5.4, KCNK3 inh inactive, Kir21 inh -0.74 and KCNQ1 inh inactive.
`CCC(=O)Nc1cc(Cl)ccc1C(=O)O` gave KCNQ1 pot inactive, KCNK9 block inactive, hERG protect -8.3, KCNK3 inh inactive, Kir21 inh -0.09 and KCNQ1 inh inactive.
For Cc1cc(N/N=C/c2ccc3c(c2)OCO3)nc2ccccc12 the results were KCNQ1 pot inactive, KCNK9 block inactive, hERG protect -8.9, KCNK3 inh -10.7*, Kir21 inh -0.65, KCNQ1 inh inactive, KCNK3 inh conf 113.0* and KCNK3 noninduced inactive.
Screening N#C/C(=C(/O)c1ccccc1F)c1nc2cc(C(F)(F)F)ccc2s1 returned KCNQ1 pot inactive, KCNK9 block inactive, hERG protect -15.9, KCNK3 inh inactive, Kir21 inh -1.92 and KCNQ1 inh inactive.
Screening O=C(Cc1cccs1)Nc1cccc(-c2nc3ccccc3o2)c1 returned KCNQ1 pot inactive, KCNK9 block inactive, hERG protect -5.3, KCNK3 inh -8.75*, Kir21 inh -2.67, KCNQ1 inh inactive, KCNK3 inh conf 132.7* and KCNK3 noninduced 0.145*.
Screening O=C(COc1ccc(C(=O)c2ccccc2)cc1)NCc1ccc(F)cc1 returned KCNQ1 pot inactive, KCNK9 block inactive, hERG protect -9.9, KCNK3 inh inactive, Kir21 inh -2.33 and KCNQ1 inh inactive.
For O=C(c1ccc(Br)o1)N1CCN(CCc2ccncc2)CC1 the results were KCNQ1 pot inactive, KCNK9 block inactive, hERG protect -0.5, KCNK3 inh inactive, Kir21 inh 0.96 and KCNQ1 inh inactive.
Screening O=c1c2ccccc2nc(SCc2nnc(-c3ccccc3Br)o2)n1-c1ccccc1 returned KCNQ1 pot inactive, KCNK9 block -6.88*, hERG protect -6.9, KCNK3 inh -12.1*, Kir21 inh 1.27, KCNQ1 inh inactive, KCNK3 inh conf 117.3* and KCNK3 noninduced inactive.
